From ChEMBL document CHEMBL2177098, “Synthesis and evaluation of novel ¹⁸F labeled 2-pyridinylbenzoxazole and 2-pyridinylbenzothiazole derivatives as ligands for positron emission tomography (PET) imaging of β-amyloid plaques” (J Med Chem, 2012)
One block for each molecule: values may come before it.

Assays:
[1] = Displacement of [125I]-IMPY from amyloid beta (1 to 42) fibrils after 2 hrs by gamma-counting analysis
Outline: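 Competition binding with aggregated Aβ1-42 fibrils and [125I]IMPY (60000−100000 cpm/100 μL) in 0.05% BSA (1 mL total); inhibitors 10⁻⁴−10^−8.5 M in ethanol. Incubated 37 °C for 2 h, then GF/B vacuum filtration with PBS (0.02 M, pH 7.4) washes and γ counting. Three repeats; IC50 converted to Ki by Cheng−Prusoff.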

Heart [2] = assay: Drug uptake in ICR mouse heart at 370 kBq/100 ul, iv at 60 mins by gamma-counting analysis; type: ADME, organism-based; conditions: in vivo, 1 h
Outline: (§1)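 Male ICR mice (5 weeks, about 20 g) got 18F tracer in saline (370 KBq per 100 μL) via tail vein; n = 5 per time point, killed at 2, 10, 30, 60 min. Organs weighed and γ-counted; percent dose per gram wet tissue from comparison with diluted injectate aliquots.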

[3] = n-Octanol-PBS buffer partition coefficient, log D of the compound at 1.5 MBq after 3 mins at pH 7.4; type: physicochemical
Outline: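 The tracer was partitioned between n-octanol and PBS by vortexing for 3 min at room temperature, then centrifuged for 5 min at 3000 rpm. Samples of the octanol (50 μL) and aqueous (500 μL) layers were counted. log D is the log of the octanol/PBS counts-per-gram ratio. The octanol layer was repartitioned until values were consistent. Measured in triplicate and repeated three times.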

Spleen [4] = assay: Drug uptake in ICR mouse spleen at 370 kBq/100 ul, iv at 60 mins by gamma-counting analysis; type: ADME, organism-based; conditions: in vivo, 1 h; outline: as §1
Brain [5] = assay: Drug uptake in ICR mouse brain at 370 kBq/100 ul, iv at 60 mins by gamma-counting analysis; type: ADME, organism-based; conditions: in vivo, 1 h; outline: as §1
Spleen [6] = assay: Drug uptake in ICR mouse spleen at 370 kBq/100 ul, iv at 10 mins by gamma-counting analysis; type: ADME, organism-based; conditions: in vivo; outline: as §1
Stomach [7] = assay: Drug uptake in ICR mouse stomach assessed per organ at 370 kBq/100 ul, iv at 60 mins by gamma-counting analysis; type: ADME, organism-based; conditions: in vivo, 1 h
Outline: (§2)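 Normal male ICR mice (5 weeks, about 20 g) received the ¹⁸F tracer in saline (370 KBq per 100 μL) by tail-vein injection. Groups of n = 5 were killed at 2, 10, 30 and 60 min. Organs were removed, weighed and γ-counted against diluted aliquots of the injectate, giving % dose per gram. Stomach and intestine were expressed per organ. The brain ratio is 2 min/60 min uptake. Values are mean ± SD.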

Kidney [8] = assay: Drug uptake in ICR mouse kidney at 370 kBq/100 ul, iv at 30 mins by gamma-counting analysis; type: ADME, organism-based; conditions: in vivo, 0.5 h; outline: as §1
Stomach [9] = assay: Drug uptake in ICR mouse stomach assessed per organ at 370 kBq/100 ul, iv at 2 mins by gamma-counting analysis; type: ADME, organism-based; conditions: in vivo
Outline: (§3)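 Male ICR mice (5 weeks, about 20 g) got 18F tracer in saline (370 KBq per 100 μL) via tail vein; n = 5 per time point, killed at 2, 10, 30, 60 min. Organs removed and γ-counted against diluted injectate; expressed as % injected dose per organ.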

Intestine [10] = assay: Drug uptake in ICR mouse intestine assessed per organ at 370 kBq/100 ul, iv at 30 mins by gamma-counting analysis; type: ADME, organism-based; conditions: in vivo, 0.5 h; outline: as §3
Brain [11] = assay: Drug uptake in ICR mouse brain at 370 kBq/100 ul, iv at 30 mins by gamma-counting analysis; type: ADME, organism-based; conditions: in vivo, 0.5 h; outline: as §1
Stomach [12] = assay: Drug uptake in ICR mouse stomach assessed per organ at 370 kBq/100 ul, iv at 10 mins by gamma-counting analysis; type: ADME, organism-based; conditions: in vivo; outline: as §3
Liver [13] = assay: Drug uptake in ICR mouse liver at 370 kBq/100 ul, iv at 60 mins by gamma-counting analysis; type: ADME, organism-based; conditions: in vivo, 1 h; outline: as §1
Bone [14] = assay: Drug uptake in ICR mouse bone at 370 kBq/100 ul, iv at 10 mins by gamma-counting analysis; type: ADME, organism-based, Bone element; conditions: in vivo; outline: as §1
Kidney [15] = assay: Drug uptake in ICR mouse kidney at 370 kBq/100 ul, iv at 10 mins by gamma-counting analysis; type: ADME, organism-based; conditions: in vivo; outline: as §1
Intestine [16] = assay: Drug uptake in ICR mouse intestine assessed per organ at 370 kBq/100 ul, iv at 10 mins by gamma-counting analysis; type: ADME, organism-based; conditions: in vivo; outline: as §3
Intestine [17] = assay: Drug uptake in ICR mouse intestine assessed per organ at 370 kBq/100 ul, iv at 60 mins by gamma-counting analysis; type: ADME, organism-based; conditions: in vivo, 1 h; outline: as §3
Lung [18] = assay: Drug uptake in ICR mouse lung at 370 kBq/100 ul, iv at 2 mins by gamma-counting analysis; type: ADME, organism-based; conditions: in vivo; outline: as §1
Heart [19] = assay: Drug uptake in ICR mouse heart at 370 kBq/100 ul, iv at 2 mins by gamma-counting analysis; type: ADME, organism-based; conditions: in vivo; outline: as §1
Lung [20] = assay: Drug uptake in ICR mouse lung at 370 kBq/100 ul, iv at 10 mins by gamma-counting analysis; type: ADME, organism-based; conditions: in vivo; outline: as §1
Spleen [21] = assay: Drug uptake in ICR mouse spleen at 370 kBq/100 ul, iv at 2 mins by gamma-counting analysis; type: ADME, organism-based; conditions: in vivo; outline: as §1
Intestine [22] = assay: Drug uptake in ICR mouse intestine assessed per organ at 370 kBq/100 ul, iv at 2 mins by gamma-counting analysis; type: ADME, organism-based; conditions: in vivo; outline: as §3
Bone [23] = assay: Drug uptake in ICR mouse bone at 370 kBq/100 ul, iv at 60 mins by gamma-counting analysis; type: ADME, organism-based, Bone element; conditions: in vivo, 1 h; outline: as §1
Liver [24] = assay: Drug uptake in ICR mouse liver at 370 kBq/100 ul, iv at 2 mins by gamma-counting analysis; type: ADME, organism-based; conditions: in vivo; outline: as §1
Liver [25] = assay: Drug uptake in ICR mouse liver at 370 kBq/100 ul, iv at 30 mins by gamma-counting analysis; type: ADME, organism-based; conditions: in vivo, 0.5 h; outline: as §1
Stomach [26] = assay: Drug uptake in ICR mouse stomach assessed per organ at 370 kBq/100 ul, iv at 30 mins by gamma-counting analysis; type: ADME, organism-based; conditions: in vivo, 0.5 h; outline: as §3
Brain [27] = assay: Drug uptake in ICR mouse brain at 370 kBq/100 ul, iv at 2 mins by gamma-counting analysis; type: ADME, organism-based; conditions: in vivo; outline: as §1
Blood [28] = assay: Drug uptake in ICR mouse blood at 370 kBq/100 ul, iv at 2 mins by gamma-counting analysis; type: ADME, organism-based; conditions: in vivo; outline: as §1
Blood [29] = assay: Drug uptake in ICR mouse blood at 370 kBq/100 ul, iv at 30 mins by gamma-counting analysis; type: ADME, organism-based; conditions: in vivo, 0.5 h; outline: as §1
Blood [30] = assay: Drug uptake in ICR mouse blood at 370 kBq/100 ul, iv at 10 mins by gamma-counting analysis; type: ADME, organism-based; conditions: in vivo; outline: as §1
Bone [31] = assay: Drug uptake in ICR mouse bone at 370 kBq/100 ul, iv at 30 mins by gamma-counting analysis; type: ADME, organism-based, Bone element; conditions: in vivo, 0.5 h; outline: as §1
Lung [32] = assay: Drug uptake in ICR mouse lung at 370 kBq/100 ul, iv at 30 mins by gamma-counting analysis; type: ADME, organism-based; conditions: in vivo, 0.5 h; outline: as §1
Liver [33] = assay: Drug uptake in ICR mouse liver at 370 kBq/100 ul, iv at 10 mins by gamma-counting analysis; type: ADME, organism-based; conditions: in vivo; outline: as §1
Kidney [34] = assay: Drug uptake in ICR mouse kidney at 370 kBq/100 ul, iv at 2 mins by gamma-counting analysis; type: ADME, organism-based; conditions: in vivo; outline: as §1
Heart [35] = assay: Drug uptake in ICR mouse heart at 370 kBq/100 ul, iv at 10 mins by gamma-counting analysis; type: ADME, organism-based; conditions: in vivo; outline: as §1
Bone [36] = assay: Drug uptake in ICR mouse bone at 370 kBq/100 ul, iv at 2 mins by gamma-counting analysis; type: ADME, organism-based, Bone element; conditions: in vivo; outline: as §1
Blood [37] = assay: Drug uptake in ICR mouse blood at 370 kBq/100 ul, iv at 60 mins by gamma-counting analysis; type: ADME, organism-based; conditions: in vivo, 1 h; outline: as §1
Brain [38] = assay: Drug uptake in wild type C57BL6 mouse brain at 370 KBq/100 ul after 1 hr by autoradiographic analysis; type: ADME, tissue-based; conditions: in vitro
Outline: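 Paraffin brain sections from 12-month-old male control C57BL6 mice were deparaffinized through xylene and graded ethanol, then held in PBS (0.2 M, pH 7.4) for 30 min. They were incubated with the ¹⁸F tracer (370 KBq per 100 μL) for 1 h at room temperature. Sections were washed in 40% EtOH, rinsed with water for 1 min, dried, and exposed to a phosphor plate for 2 h. The same sections were then stained with thioflavin S.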

Spleen [39] = assay: Drug uptake in ICR mouse spleen at 370 kBq/100 ul, iv at 30 mins by gamma-counting analysis; type: ADME, organism-based; conditions: in vivo, 0.5 h; outline: as §1
Heart [40] = assay: Drug uptake in ICR mouse heart at 370 kBq/100 ul, iv at 30 mins by gamma-counting analysis; type: ADME, organism-based; conditions: in vivo, 0.5 h; outline: as §1
Kidney [41] = assay: Drug uptake in ICR mouse kidney at 370 kBq/100 ul, iv at 60 mins by gamma-counting analysis; type: ADME, organism-based; conditions: in vivo, 1 h; outline: as §1
Brain [42] = assay: Drug uptake in ICR mouse brain at 370 kBq/100 ul, iv at 10 mins by gamma-counting analysis; type: ADME, organism-based; conditions: in vivo; outline: as §1
Lung [43] = assay: Drug uptake in ICR mouse lung at 370 kBq/100 ul, iv at 60 mins by gamma-counting analysis; type: ADME, organism-based; conditions: in vivo, 1 h; outline: as §1
Brain [44] = assay: Ratio of drug uptake in brain at 2 mins to drug uptake in brain at 60 mins in ICR mouse at 370 KBq/100 ul, iv; type: ADME, organism-based; conditions: in vivo; outline: as §2

Ki [1]: 4.6 nM
SMILES: CN(C)c1ccc(-c2nc3ccc(OCCOCCF)cc3s2)cn1

Drug uptake (Heart [2]): 2.02 % ID/g
logD at 0.05 h [3]: 3.08
Drug uptake (Spleen [4]): 1.47 % ID/g
Drug uptake (Brain [5]): 1.84 % ID/g
Drug uptake (Spleen [6]): 2.97 % ID/g
Drug uptake (Stomach [7]): 11.34 %ID
Drug uptake (Kidney [8]): 3.88 % ID/g
Drug uptake (Stomach [9]): 2.55 %ID
Drug uptake (Intestine [10]): 19.57 %ID
Ki [1]: 5.8 nM
Drug uptake (Brain [11]): 1.98 % ID/g
Drug uptake (Stomach [12]): 8.98 %ID
Drug uptake (Liver [13]): 4.75 % ID/g
Drug uptake (Bone [14]): 0.95 % ID/g
Drug uptake (Kidney [15]): 5.45 % ID/g
Drug uptake (Intestine [16]): 10.4 %ID
Drug uptake (Intestine [17]): 26.66 %ID
Drug uptake (Lung [18]): 6.69 % ID/g
Drug uptake (Heart [19]): 4.5 % ID/g
Drug uptake (Lung [20]): 4.59 % ID/g
Drug uptake (Spleen [21]): 3.14 % ID/g
Drug uptake (Intestine [22]): 4.68 %ID
Drug uptake (Bone [23]): 1.58 % ID/g
Drug uptake (Liver [24]): 12.9 % ID/g
Drug uptake (Liver [25]): 6.79 % ID/g
Drug uptake (Stomach [26]): 14.13 %ID
Drug uptake (Brain [27]): 3.26 % ID/g
Drug uptake (Blood [28]): 9.79 % ID/g
Drug uptake (Blood [29]): 4.96 % ID/g
Drug uptake (Blood [30]): 5.44 % ID/g
Drug uptake (Bone [31]): 1.64 % ID/g
Drug uptake (Lung [32]): 3.28 % ID/g
Drug uptake (Liver [33]): 11.6 % ID/g
Drug uptake (Kidney [34]): 6.82 % ID/g
Drug uptake (Heart [35]): 3.3 % ID/g
Drug uptake (Bone [36]): 1.86 % ID/g
Drug uptake (Blood [37]): 3.79 % ID/g
Drug uptake (Brain [38]): Not Active
Drug uptake (Spleen [39]): 2.59 % ID/g
Drug uptake (Heart [40]): 2.62 % ID/g
Drug uptake (Kidney [41]): 3.01 % ID/g
Drug uptake (Brain [42]): 2.64 % ID/g
Drug uptake (Lung [43]): 2.33 % ID/g
Ratio (Brain [44]): 1.77
SMILES: CN(C)c1ccc(-c2nc3ccc(OCCOCCOCC[18F])cc3s2)cn1
